Assay results published in ChEMBL document CHEMBL1123791, “3'-substituted 2',3'-dideoxynucleoside analogues as potential anti-HIV (HTLV-III/LAV) agents” (J Med Chem, 1987).

How the values were obtained:
MT4 [1] = experiment: Toxicity was determined by evaluation of cluster morphology and reclustering properties in mock infected MT-4 cells at 0.2 uM concentration; format: cell-based; conditions: human, mt4, 0.2 µM
MT4 [2] = experiment: Toxicity was determined by evaluation of cluster morphology and reclustering properties in mock infected MT-4 cells at 125 uM concentration; Range is 10-40; format: cell-based; conditions: human, mt4, 125 µM
Method in brief: (§1)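 Mock-infected MT4 cells were seeded at 2.5×10^5 cells/mL with compound at 125–0.00032 µM and cultured 5 days at 37 °C. Cluster morphology was scored microscopically, then cells were dispersed by pipetting and reclustering read after 4 h. Scoring: ++ >90%, + 10–40%, − <10% toxicity.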

MT4 [3] = experiment: Protection was determined by evaluation of cluster morphology and reclustering properties in […] MT-4 cells at 0.2 uM concentration; Range is 10-40; format: functional, Homo sapiens
Method in brief: (§2)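 MT4 cells infected with HIV (300 CCID50/well) were seeded at 2.5×10^5 cells/mL with compound at 125, 5, 0.2, 0.008 or 0.00032 µM and kept 5 days at 37 °C. Clusters were scored microscopically, dispersed by pipetting, and reclustering assessed after 4 h at 37 °C. Scoring: +++ >90% protection.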

MT4 [4] = experiment: Protection was determined by evaluation of cluster morphology and reclustering properties in […] at 5 uM concentration; Range is 40-60; format: functional, Homo sapiens
MT4 [5] = experiment: Protection was determined by evaluation of cluster morphology and reclustering properties in mock infected MT-4 cells at 125 uM concentration; format: functional, Homo sapiens; conditions: in the assay text read “HIV infected” for “mock infected”; method in brief: as §2
ATH-8 cell line [6] = experiment: Protection of ATH8 cells against the cytopathic effect of HIV.; format: functional; conditions: Homo sapiens, read-out: ED50 (the source's name)
ATH-8 cell line [7] = experiment: Required dose to reduce viability of normal uninfected ATH8 cells.; format: functional; conditions: Homo sapiens, read-out: ID50 (the source's name)
MT4 [8] = experiment: Toxicity was determined by evaluation of cluster morphology and reclustering properties in mock infected MT-4 cells at 5 uM concentration; format: cell-based; conditions: human, mt4, 5 µM; method in brief: as §1
MT4 [9] = experiment: Protection was determined by evaluation of cluster morphology and reclustering properties in […] MT-4 cells at 0.2 uM concentration; format: functional, Homo sapiens
MT4 [10] = experiment: Toxicity was determined by evaluation of cluster morphology and reclustering properties in mock infected MT-4 cells at 125 uM concentration; format: cell-based; conditions: human, mt4, 125 µM
MT4 [11] = experiment: Protection was determined by evaluation of cluster morphology and reclustering properties in […] MT-4 cells at 5 uM concentration; Range is 10-40; format: functional, Homo sapiens; method in brief: as §2
MT4 [12] = experiment: Protection was determined by evaluation of cluster morphology and reclustering properties in […] MT-4 cells at 0.00032 uM concentration; format: functional, Homo sapiens; method in brief: as §2
MT4 [13] = experiment: Protection was determined by evaluation of cluster morphology and reclustering properties in […] at 0.008 uM concentration.; format: functional, Homo sapiens
MT4 [14] = experiment: Protection was determined by evaluation of cluster morphology and reclustering properties in […] MT-4 cells at 5 uM concentration.; format: functional, Homo sapiens; method in brief: as §2
MT4 [15] = experiment: Protection was determined by evaluation of cluster morphology and reclustering properties in mock infected MT-4 cells at 125 uM concentration; Range is 10-40; format: functional, Homo sapiens; conditions: in the assay text read “HIV infected” for “mock infected”; method in brief: as §2
[16] = Therapeutic index (Ratio = ID50/ED50).
MT4 [17] = experiment: Toxicity was determined by evaluation of cluster morphology and reclustering properties in mock infected MT-4 cells at 0.00032 uM concentration; format: cell-based; conditions: human, mt4, 0.00032 µM; method in brief: as §1
MT4 [18] = experiment: Toxicity was determined by evaluation of cluster morphology and reclustering properties in mock infected MT-4 cells at 0.2 uM concentration; Range is 10-40; format: cell-based; conditions: human, mt4, 0.2 µM; method in brief: as §1
MT4 [19] = experiment: Toxicity was determined by evaluation of cluster morphology and reclustering properties in mock infected MT-4 cells at 0.008 uM concentration; format: cell-based; conditions: human, mt4, 0.008 µM; method in brief: as §1
MT4 [20] = experiment: Protection was determined by evaluation of cluster morphology and reclustering properties in […] MT-4 cells at 0.2 uM concentration; Range is 40-60; format: functional, Homo sapiens; method in brief: as §2
MT4 [21] = experiment: Protection was determined by evaluation of cluster morphology and reclustering properties in […] MT-4 cells at 125 uM concentration; Range is 40-60; format: functional, Homo sapiens
MT4 [22] = experiment: Toxicity was determined by evaluation of cluster morphology and reclustering properties in mock infected MT-4 cells at 5 uM concentration; Range is 10-40; format: cell-based; conditions: human, mt4, 5 µM
MT4 [23] = experiment: Protection was determined by evaluation of cluster morphology and reclustering properties in […] MT-4 cells at 0.00032 uM concentration; Range is 10-40; format: functional, Homo sapiens; method in brief: as §2
MT4 [24] = experiment: Protection was determined by evaluation of cluster morphology and reclustering properties in […] at 0.008 uM concentration; Range is 40-60; format: functional, Homo sapiens; method in brief: as §2
MT4 [25] = experiment: Protection was determined by evaluation of cluster morphology and reclustering properties in […] MT-4 cells at 0.008 uM concentration; Range is 10-40; format: functional, Homo sapiens; method in brief: as §2
MT4 [26] = experiment: Toxicity was determined by evaluation of cluster morphology and reclustering properties in mock infected MT-4 cells at 0.008 uM concentration; Range is 10-40; format: cell-based; conditions: human, mt4, 0.008 µM; method in brief: as §1

SMILES | Toxicity (MT4 [1]) | EC50 (ATH-8 cell line [6]) | IC50 (ATH-8 cell line [7]) | Toxicity (MT4 [8]) | Protection (MT4 [9]) | Toxicity (MT4 [10]) | Protection (MT4 [13]) | Protection (MT4 [14]) | selectivity ratio [16] | other results
Cc1cn([C@H]2C[C@H](N=[N+]=[N-])[C@@H](CO)O2)c(=O)nc1N | < 10% | > 100 µM | > 100 µM | < 10% | – | – | – | – | – | Toxicity (MT4 [2]): 10%; Protection (MT4 [3]): 10%; Protection (MT4 [4]): 40%; Protection (MT4 [5]): >90%
CCc1cn([C@H]2C[C@H](N=[N+]=[N-])[C@@H](CO)O2)c(=O)[nH]c1=O | < 10% | > 100 µM | > 100 µM | < 10% | <10% | > 90% | <10% | – | – | Protection (MT4 [11]): 10%; Protection (MT4 [12]): <10%
CCc1cn(C2CC(F)C(CO)O2)c(=O)[nH]c1=O (centres undefined) | < 10% | > 500 µM | > 500 µM | < 10% | <10% | < 10% | – | <10% | – | Protection (MT4 [15]): 10%
Nc1ncnc2c1ncn2[C@H]1CC[C@@H](CO)O1 | < 10% | 2.7 µM | > 500 µM | < 10% | <10% | < 10% | – | – | > 148 | Protection (MT4 [4]): 40%; Protection (MT4 [5]): >90%
Nc1ccn(C2CC(F)C(CO)O2)c(=O)n1 (centres undefined) | – | 8 µM | > 250 µM | > 90% | – | > 90% | <10% | – | > 31 | Toxicity (MT4 [17]): < 10%; Toxicity (MT4 [18]): 10%; Toxicity (MT4 [19]): < 10%; Protection (MT4 [12]): <10%; Protection (MT4 [20]): 40%
Nc1ccn(C2CC3OCC3O2)c(=O)n1 (centres undefined) | < 10% | 400 µM | > 500 µM | < 10% | <10% | < 10% | – | <10% | > 1.2 | Protection (MT4 [15]): 10%
NCC1C=CC(n2ccc(N)nc2=O)O1 (centres undefined) | < 10% | 260 µM | > 500 µM | < 10% | <10% | – | – | <10% | > 1.9 | Protection (MT4 [21]): 40%; Toxicity (MT4 [2]): 10%
Cc1cn(C2CC(SCCO)C(CO)O2)c(=O)[nH]c1=O (centres undefined) | < 10% | > 100 µM | > 100 µM | < 10% | <10% | – | – | <10% | – | Toxicity (MT4 [2]): 10%; Protection (MT4 [15]): 10%
CO[C@H]1C[C@H](n2cc(C)c(=O)[nH]c2=O)O[C@@H]1CO | < 10% | > 100 µM | 88 µM | – | <10% | > 90% | <10% | – | < 0.9 | Toxicity (MT4 [22]): 10%; Protection (MT4 [11]): 10%
Cc1cn([C@H]2CC[C@@H](CO)O2)c(=O)[nH]c1=O | < 10% | 100 µM | > 2000 µM | < 10% | – | < 10% | <10% | >90% | > 20 | Protection (MT4 [3]): 10%
Cc1cn([C@H]2C[C@H](N=[N+]=[N-])[C@@H](CO)O2)c(=O)[nH]c1=O (stereo in doubt; 1a) [ZIDOVUDINE] | – | 2.4 µM | 45 µM | – | >90% | – | – | – | 19 | Protection (MT4 [23]): 10%; Toxicity (MT4 [17]): < 10%; Toxicity (MT4 [10]; 125 µM): > 90%; Toxicity (MT4 [19]): < 10%; Protection (MT4 [24]): 40%; Toxicity (MT4 [8]; 5 µM): > 90%
Cc1cn([C@H]2C[C@H](F)[C@@H](CO)O2)c(=O)[nH]c1=O [ALOVUDINE] | > 90% | 1.4 µM | 15 µM | > 90% | – | > 90% | – | – | 10 | Protection (MT4 [23]): 10%; Protection (MT4 [25]): 10%; Toxicity (MT4 [17]): < 10%; Toxicity (MT4 [26]): 10%
Nc1ccn([C@H]2C[C@H](O)[C@@H](CO)O2)c(=O)n1 [DOXECITINE] | < 10% | > 100 µM | > 100 µM | – | <10% | > 90% | <10% | <10% | – | Toxicity (MT4 [22]): 10%
Cc1cn([C@H]2C[C@H](O)[C@@H](CO)O2)c(=O)[nH]c1=O [DOXRIBTIMINE] | < 10% | > 100 µM | > 100 µM | < 10% | <10% | < 10% | – | <10% | – | Protection (MT4 [21]): 40%
Cc1cn([C@H]2C=C[C@@H](CO)O2)c(=O)[nH]c1=O [STAVUDINE] | – | 4.1 µM | 110 µM | > 90% | >90% | > 90% | – | – | 27 | Protection (MT4 [25]): 10%; Toxicity (MT4 [18]): 10%; Protection (MT4 [12]): <10%
